Results from ChEMBL document CHEMBL1124054, “Synthesis and biological activity of ketomethylene-containing nonapeptide analogues of snake venom angiotensin converting enzyme inhibitors” (J Med Chem, 1988).
Starred links: 1 amine or outer side, 2 acyl side, 3 side chain; linkers in the order of their positions; H or OH if unused. Non-standard residues stand in square brackets, D forms with d. Residues, ends and D or L forms follow the SMILES beside them. *: point of attachment. X3 = O=C1CCN([*:1])[C@H]1C(=O)[*:2]; Cyclobutanecarbonyl = O=C(C1CCC1)*; pGlu = O=C1CC[C@@H](C(=O)O)N1

Tests used:
[1] = target: Angiotensin-converting enzyme (Oryctolagus cuniculus) (UniProt P12822); test: Inhibition of Angiotensin I converting enzyme from rabbit lung; details: read-out: I50
[2] = target: T1, Angiotensin-converting enzyme (Rattus norvegicus, UniProt P47820); test: Inhibition of Angiotensin I converting enzyme in normotensive rat; format: functional; details: read-out: I50 (converted)
T1 sequence (P47820 whole entry): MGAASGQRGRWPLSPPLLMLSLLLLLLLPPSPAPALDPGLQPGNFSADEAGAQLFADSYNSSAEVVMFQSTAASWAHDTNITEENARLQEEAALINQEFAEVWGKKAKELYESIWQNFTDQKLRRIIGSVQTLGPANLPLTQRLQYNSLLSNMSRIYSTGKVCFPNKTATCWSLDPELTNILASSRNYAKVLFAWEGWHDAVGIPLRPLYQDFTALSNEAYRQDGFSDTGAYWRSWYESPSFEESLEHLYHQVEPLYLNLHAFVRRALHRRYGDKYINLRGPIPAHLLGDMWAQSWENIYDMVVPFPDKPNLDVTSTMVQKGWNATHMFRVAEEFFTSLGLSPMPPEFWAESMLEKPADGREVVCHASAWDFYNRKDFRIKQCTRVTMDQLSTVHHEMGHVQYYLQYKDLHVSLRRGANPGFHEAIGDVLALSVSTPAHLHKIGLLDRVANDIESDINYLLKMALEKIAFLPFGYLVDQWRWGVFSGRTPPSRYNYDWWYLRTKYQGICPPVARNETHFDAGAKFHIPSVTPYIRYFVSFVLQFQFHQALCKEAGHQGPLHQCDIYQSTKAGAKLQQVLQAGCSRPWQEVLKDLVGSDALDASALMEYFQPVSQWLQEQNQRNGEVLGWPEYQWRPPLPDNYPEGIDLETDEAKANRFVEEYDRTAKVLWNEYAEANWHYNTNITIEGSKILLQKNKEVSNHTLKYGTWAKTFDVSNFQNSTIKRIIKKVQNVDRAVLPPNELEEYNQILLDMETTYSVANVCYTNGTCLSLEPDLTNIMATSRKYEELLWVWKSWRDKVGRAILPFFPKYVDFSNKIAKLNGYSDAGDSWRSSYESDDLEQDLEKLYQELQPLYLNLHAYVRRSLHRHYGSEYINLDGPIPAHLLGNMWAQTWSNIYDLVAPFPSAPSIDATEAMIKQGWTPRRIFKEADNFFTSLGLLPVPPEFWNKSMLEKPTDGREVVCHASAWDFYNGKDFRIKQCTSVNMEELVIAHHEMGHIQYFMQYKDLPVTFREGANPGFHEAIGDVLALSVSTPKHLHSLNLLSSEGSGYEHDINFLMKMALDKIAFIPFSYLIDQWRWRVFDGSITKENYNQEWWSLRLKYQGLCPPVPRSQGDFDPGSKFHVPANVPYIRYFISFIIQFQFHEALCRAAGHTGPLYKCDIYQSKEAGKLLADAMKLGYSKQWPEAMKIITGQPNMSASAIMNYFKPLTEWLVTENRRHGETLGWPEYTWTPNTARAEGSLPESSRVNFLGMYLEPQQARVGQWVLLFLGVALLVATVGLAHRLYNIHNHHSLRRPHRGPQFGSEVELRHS

[3] = test system: trypsin; test: Time required for 50% degradation by trypsin; format: ADME; details: read-out: Time
[4] = species: Rattus norvegicus; test: Time required for 100% degradation in rat stomach homogenate; format: ADME
Summary of the method: (§1)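 Peptide, partially neutralized with 0.1 N HCl, incubated at 37 °C with 150 mg rat stomach homogenate. Breakdown monitored by TLC.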

[5] = Time required for 50% degradation in rat intestinal homogenate; format: ADME; details: read-out: Time (converted)
Summary of the method: (§2)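 Rat small intestine was taken immediately after sacrifice and minced in Krebs Ringer (10 mL/g). Peptide (0.2–0.5 μmol) mixed with homogenate (1.0 mL per μmol), shaken at 37 °C. Degradation followed by TLC.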

[6] = Time required for degradation by pepsin (none); format: ADME
[7] = Time required for 50% degradation in rat stomach homogenate; format: ADME; details: read-out: Time (converted)
Summary of the method: as §1

[8] = Time required for 100% degradation by trypsin; format: ADME
[9] = test system: chymotrypsin; test: Time required for 50% degradation by chymotrypsin; format: ADME; details: read-out: Time (converted)
Summary of the method: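 Peptide (0.5–1.0 μmol) in 0.1 M Tris, pH 7.8, stirred at room temperature with chymotrypsin (37 units dissolved in 50 mL cold 0.001 N HCl; 0.050 mL per μmol peptide). Degradation followed over time by TLC.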

[10] = species: Rattus norvegicus; test: Time required for 100% degradation in rat intestinal homogenate; format: ADME
Summary of the method: as §2

Which IC50 [1] does the source give for `NCCCCC(NC(=O)C1CCC1)C(=O)NC(Cc1ccccc1)C(=O)CCC(=O)N1CCCC1C(=O)O` (stereo not given) here?
Its IC50 is 6 nM.

For `C[C@H](NC(=O)[C@H](Cc1ccccc1)NC(=O)[C@H](CCCCN)NC(=O)[C@@H]1NCCC1=O)C(=O)N1CCC[C@H]1C(=O)O` (H-[X3]KFAP-OH), which IC50 [2] is on record?
Its IC50 is 87.3 nM.

With `C[C@H](NC(=O)[C@H](Cc1ccccc1)NC(=O)[C@H](CCCCN)NC(=O)C1CCC1)C(=O)N1CCC[C@H]1C(=O)O` (Cyclobutanecarbonyl-KFAP-OH) as the compound, how does the IC50 [1] read?
The IC50 was 40 nM.

With `CC[C@H](C)[C@H](NC(=O)[C@H](CCC(N)=O)NC(=O)[C@@H]1CCCN1C(=O)CNC(=O)[C@@H]1CCCN1C(=O)[C@H](Cc1c[nH]c2ccccc12)NC(=O)[C@@H]1CCC(=O)N1)C(=O)N1CCC[C@H]1C(=O)N1CCC[C@H]1C(=O)O` ([pGlu]WPGPQIPP-OH) as the compound, how does the IC50 [1] read?
Its IC50 is 1900 nM.

For `NCCCC[C@H](NC(=O)[C@@H]1CCC(=O)N1)C(=O)N[C@@H](Cc1ccccc1)C(=O)NCC(=O)N1CCC[C@H]1C(=O)O` ([pGlu]KFGP-OH), which IC50 [2] is on record?
Its IC50 is 179 nM.

Which IC50 [1] does the source give for `CC[C@H](C)[C@H](NC(=O)[C@H](CCC(N)=O)NC(=O)[C@@H]1CCCN1C(=O)[C@H](CCCNC(=N)N)NC(=O)[C@@H]1CCCN1C(=O)[C@H](Cc1c[nH]c2ccccc12)NC(=O)[C@@H]1CCC(=O)N1)C(=O)N1CCC[C@H]1C(=O)N1CCC[C@H]1C(=O)O` [TEPROTIDE] here?
The IC50 was 1100 nM.

For `NCCCC[C@H](NC(=O)[C@@H]1CCCN1C(=O)CNC(=O)[C@@H]1CCCN1C(=O)[C@H](Cc1ccc(O)cc1)NC(=O)C1CCC1)C(=O)N[C@@H](Cc1ccccc1)C(=O)NCC(=O)N1CCC[C@H]1C(=O)O` (Cyclobutanecarbonyl-YPGPKFGP-OH), which half-life [3] is on record?
Its half-life is under 5 min.

What about the Time [4] of the same compound?
Its Time is 5 h.

What about the half-life [5] of the same compound?
Its half-life is 20 min.

What about the Time [6] of the same compound?
Its Time is 24 h.

What about the IC50 [1] of the same compound?
The IC50 was 340 nM.

What about the half-life [7] of the same compound?
The half-life was over 60 min.

What about the Time [8] of the same compound?
The Time was 20 min.

What about the half-life [9] of the same compound?
Its half-life is 1320 min.

And the Time [10]?
The Time was 40 min.
